Laboratory results published in ChEMBL document CHEMBL4602728, “6-Amino[1,2,5]oxadiazolo[3,4-b]pyrazin-5-ol Derivatives as Efficacious Mitochondrial Uncouplers in STAM Mouse Model of Nonalcoholic Steatohepatitis” (J Med Chem, 2020).
Active and inactive are the calls of the source.

Assays:
[1] = system: Mus musculus; assay: Anti-hepatosteatosis activity in C57BL/6 mouse model of streptozotocin-induced nonalcoholic steatohepatitis assessed as reduction in ALT level at 25 mg/kg/day, po administered for 21 days formulated into HFD measured post-last dose; assay type: functional, organism-based
Summary of the method: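 STAM male mice were dosed with compound premixed into high-fat diet (57 kcal % fat) from 6 weeks of age for 21 days, at 25 mg kg−1 d−1. They were sacrificed at 9 weeks of age by cardiac puncture under isoflurane. Nonfasting heparinized blood was spun at 1000g for 15 min at 4 °C, and plasma ALT was read on a dry-chemistry analyzer. n = 8 male mice per group; mean ± SEM.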

[2] = system: Mus musculus; assay: Anti-hepatosteatosis activity in C57BL/6 mouse model of streptozotocin-induced nonalcoholic steatohepatitis assessed as reduction in steatosis score at 25 mg/kg/day, po administered for 21 days formulated into HFD measured post-last dose by […] based histopathological analysis; assay type: functional, organism-based
Summary of the method: (§1)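 Liver tissue came from STAM male mice fed drug-containing high-fat diet at 25 mg kg−1 d−1 for 21 days from 6 weeks of age. Pieces of the left lateral lobe were Bouin-fixed and paraffin-embedded, then H&E-stained. A pathologist scored steatosis, inflammation and ballooning using the Kleiner NAFLD activity score criteria. n = 8 per group; Kruskal–Wallis test.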

[3] = Drug distribution in C57BL/6 mouse liver at 10 mg/kg, po administered via gavage measured after 1 hr by LC/MS-MS analysis; assay type: ADME, organism-based; conditions: read-out: Drug uptake
Summary of the method: (§2)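 Male C57BL/6 mice received a single 10 mg/kg oral gavage and were euthanized by cervical dislocation at 1 h. Tissues were rinsed in PBS, snap-frozen, pulverized in liquid nitrogen and homogenized, then spun at 10 000g for 10 min. Supernatants were extracted with acetonitrile:methanol (9:1) and quantified by LC–MS/MS against spiked standards. n = 3.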

[4] = Toxicity in C57BL/6 mouse model of streptozotocin-induced nonalcoholic steatohepatitis assessed as effect on food consumption per cage at 25 mg/kg/day, po formulated into HFD administered for 21 days measured during compound dosing (reference value: 318 +/- 13 g); assay type: organism-based; conditions: in vivo, 504 h
[5] = Toxicity in C57BL/6 mouse assessed as increase in body temperature at 5 to 50 mg/kg, po measured upto 4 hrs by rectal probe thermometry; assay type: organism-based; conditions: in vivo
Summary of the method: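 Male C57BL/6 mice received a single oral gavage of vehicle or compound at 5, 20 or 50 mg/kg. The vehicle was methylcellulose, Tween 80 and DMSO. Core body temperature was taken with a rectal probe thermometer at set time points. n = 3; two-way repeated measures ANOVA.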

[6] = target: Voltage-gated inwardly rectifying potassium channel KCNH2 (Homo sapiens, UniProt Q12809); assay: Inhibition of human ERG by Qpatch method
Sequence of Voltage-gated inwardly rectifying potassium channel KCNH2 (Q12809 whole entry): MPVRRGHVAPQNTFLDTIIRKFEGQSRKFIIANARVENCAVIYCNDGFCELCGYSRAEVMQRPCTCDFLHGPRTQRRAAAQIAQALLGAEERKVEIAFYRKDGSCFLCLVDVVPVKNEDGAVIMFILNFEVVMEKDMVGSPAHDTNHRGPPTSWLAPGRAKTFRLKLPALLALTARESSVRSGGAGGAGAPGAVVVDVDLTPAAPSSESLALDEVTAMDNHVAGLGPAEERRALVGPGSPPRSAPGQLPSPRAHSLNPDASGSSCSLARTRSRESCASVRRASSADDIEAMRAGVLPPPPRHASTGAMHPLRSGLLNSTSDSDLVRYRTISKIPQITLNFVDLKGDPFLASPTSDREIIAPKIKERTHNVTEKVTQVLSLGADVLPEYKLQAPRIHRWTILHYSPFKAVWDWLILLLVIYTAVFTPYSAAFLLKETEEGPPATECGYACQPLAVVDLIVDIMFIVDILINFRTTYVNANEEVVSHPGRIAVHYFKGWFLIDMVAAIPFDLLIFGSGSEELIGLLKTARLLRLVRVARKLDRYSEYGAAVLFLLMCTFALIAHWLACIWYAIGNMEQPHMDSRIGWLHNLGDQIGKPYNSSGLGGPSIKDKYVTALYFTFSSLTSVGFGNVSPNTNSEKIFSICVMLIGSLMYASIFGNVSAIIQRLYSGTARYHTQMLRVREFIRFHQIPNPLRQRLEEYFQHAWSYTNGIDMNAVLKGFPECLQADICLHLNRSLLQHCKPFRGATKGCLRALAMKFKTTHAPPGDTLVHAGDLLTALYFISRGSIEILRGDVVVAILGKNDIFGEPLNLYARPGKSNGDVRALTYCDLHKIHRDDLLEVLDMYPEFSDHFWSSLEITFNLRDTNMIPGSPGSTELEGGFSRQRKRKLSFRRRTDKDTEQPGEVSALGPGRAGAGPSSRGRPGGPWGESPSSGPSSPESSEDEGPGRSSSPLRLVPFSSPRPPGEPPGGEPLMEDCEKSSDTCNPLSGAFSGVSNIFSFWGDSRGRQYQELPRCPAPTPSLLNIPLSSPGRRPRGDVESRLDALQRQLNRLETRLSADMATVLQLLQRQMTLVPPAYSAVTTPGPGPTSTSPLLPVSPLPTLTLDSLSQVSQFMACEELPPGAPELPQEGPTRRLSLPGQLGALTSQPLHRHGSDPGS

[7] = Toxicity in C57BL/6 mouse model of streptozotocin-induced nonalcoholic steatohepatitis assessed as effect on plasma cholesterol level at 25 mg/kg/day, po formulated into HFD administered for 21 days measured post last dose by […] reagent based colorimetric method; assay type: organism-based; conditions: in vivo, 504 h
Summary of the method: (§3)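 Cholesterol was measured in day-21 nonfasting plasma of STAM male mice on 25 mg kg−1 d−1 drug in high-fat diet. The colorimetric assay used Infinity cholesterol reagent at 37 °C for 5–20 min, reading absorbance at 500 nm minus 660 nm background. Values were interpolated from a cholesterol standard curve. n = 8; Kruskal–Wallis test.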

[8] = Toxicity in C57BL/6 mouse model of streptozotocin-induced nonalcoholic steatohepatitis assessed as change in plasma AST level at 25 mg/kg/day, po formulated into HFD administered for 21 days measured post last dose; assay type: organism-based; conditions: in vivo, 504 h
Summary of the method: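 Plasma was taken at day 21 from STAM mice fed drug in high-fat diet at 25 mg kg−1 d−1. AST activity was read with Infinity AST reagent at 37 °C, measuring absorbance at 340 nm every minute for 20 min. U/L was calculated from ΔA/min times a factor based on the NADH molar absorption coefficient, sample volume and path length. n = 8; one-way ANOVA.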

[9] = Half life in C57BL/6 mouse at 10 mg/kg, po administered via gavage by LC/MS-MS analysis; assay type: ADME, organism-based; conditions: in vivo
Summary of the method: (§4)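 Male C57BL/6 mice aged 9–12 weeks received a single 10 mg/kg oral gavage bolus. The vehicle was methylcellulose 90–91%, Tween 80 2–3% and DMSO 6–8% (v/v). Tail-tip blood was drawn into heparinized capillaries and spun at 2000g for 10 min. Plasma was extracted with acetonitrile:methanol (9:1) and quantified by LC–MS/MS against spiked plasma standards (1–100 ng). n = 3.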

[10] = Toxicity in C57BL/6 mouse model of streptozotocin-induced nonalcoholic steatohepatitis assessed as effect on liver weight at 25 mg/kg/day, po formulated into HFD administered for 21 days measured during compound dosing; assay type: organism-based; conditions: in vivo, 504 h
Summary of the method: (§5)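 STAM male mice received the compound premixed in high-fat diet for 21 days from 6 weeks of age, at 25 mg kg−1 d−1. Body weight was recorded, and livers were weighed after sacrifice at 9 weeks of age. n = 8 per group; Kruskal–Wallis test.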

[11] = Toxicity in C57BL/6 mouse model of streptozotocin-induced nonalcoholic steatohepatitis assessed as effect on body weight at 25 mg/kg/day, po formulated into HFD administered for 21 days measured during compound dosing; assay type: organism-based; conditions: in vivo, 504 h; summary of the method: as §5
[12] = system: Mus musculus; assay: Anti-hepatosteatosis activity in C57BL/6 mouse model of streptozotocin-induced nonalcoholic steatohepatitis assessed as reduction in inflammation score at 25 mg/kg/day, po administered for 21 days formulated into HFD measured post-last dose by […] based histopathological analysis; assay type: functional, organism-based; summary of the method: as §1
[13] = system: Mus musculus; assay: Anti-hepatosteatosis activity in C57BL/6 mouse model of streptozotocin-induced nonalcoholic steatohepatitis assessed as reduction in ballooning score at 25 mg/kg/day, po administered for 21 days formulated into HFD measured post-last dose by […] based histopathological analysis; assay type: functional, organism-based; summary of the method: as §1
[14] = Cmax in C57BL/6 mouse at 10 mg/kg, po administered via gavage by LC/MS-MS analysis; assay type: ADME, organism-based; design: dose 10 mg/kg, route oral; conditions: in vivo; summary of the method: as §4
[15] = Drug distribution in C57BL/6 mouse kidney at 10 mg/kg, po administered via gavage measured after 1 hr by LC/MS-MS analysis; assay type: ADME, organism-based; conditions: read-out: Drug uptake; summary of the method: as §2
[16] = system: Mus musculus; assay: Anti-hepatosteatosis activity in C57BL/6 mouse model of streptozotocin-induced nonalcoholic steatohepatitis assessed as reduction in liver triglyceride level at 25 mg/kg/day, po administered for 21 days formulated into HFD measured post-last dose by triglyceride E test based assay; assay type: functional, organism-based
Summary of the method: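 STAM male mice received 25 mg kg−1 d−1 in high-fat diet for 21 days and were killed at 9 weeks of age. The right liver lobe was snap-frozen. Total lipids were extracted by Folch's method, with homogenization in chloroform–methanol (2:1, v/v) and overnight incubation at room temperature. n = 8 per group; one-way ANOVA.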

[17] = Induction of mitochondrial uncoupling in rat L6 cells assessed as increase in oxygen consumption rate incubated for 90 mins by Seahorse XF analyzer based assay; assay type: mitochondria, Mitochondria
[18] = Solubility of compound in PBS at pH 7.4; assay type: physicochemical; conditions: buffer
[19] = Toxicity in C57BL/6 mouse model of streptozotocin-induced nonalcoholic steatohepatitis assessed as effect on plasma glucose level at 25 mg/kg/day, po formulated into HFD administered for 21 days measured post last dose by […]; assay type: organism-based; conditions: in vivo, 504 h
Summary of the method: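 Nonfasting whole-blood glucose was read with a glucose meter at sacrifice (day 21) in STAM male mice dosed at 25 mg kg−1 d−1 via high-fat diet. Readings above 900 mg/dL were recorded as 900 mg/dL. n = 8; one-way ANOVA.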

[20] = system: Mus musculus; assay: (§6) Anti-hepatosteatosis activity in C57BL/6 mouse model of streptozotocin-induced nonalcoholic steatohepatitis assessed as fibrosis score at 25 mg/kg/day, po administered for 21 days formulated into HFD measured post-last dose by Picro-Sirius red staining based histopathological analysis (reference value: 0.91 +/- 0.09 %); assay type: functional
[21] = Toxicity in C57BL/6 mouse model of streptozotocin-induced nonalcoholic steatohepatitis assessed as effect on plasma triglyceride level at 25 mg/kg/day, po formulated into HFD administered for 21 days measured post last dose by GPO reagent based colorimetric method; assay type: organism-based; conditions: in vivo, 504 h
Summary of the method: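 Plasma triglyceride was measured in day-21 nonfasting plasma from STAM male mice given 25 mg kg−1 d−1 in high-fat diet. Samples were incubated with GPO reagent at 37 °C for 5–20 min until absorbance at 500 nm stabilized. Values were interpolated from a glycerol standard curve. n = 8; Kruskal–Wallis test.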

[22] = Toxicity in C57BL/6 mouse model of streptozotocin-induced nonalcoholic steatohepatitis assessed as decrease in food consumption per cage at 10 mg/kg/day, po formulated into HFD administered for 21 days measured during compound dosing relative to control; assay type: organism-based; design: scale not given: the % may be the effect or the level left; conditions: in vivo, 504 h
[23] = Toxicity in C57BL/6 mouse model of streptozotocin-induced nonalcoholic steatohepatitis assessed as effect on liver weight at 10 mg/kg/day, po formulated into HFD administered for 21 days measured during compound dosing; assay type: organism-based; conditions: in vivo, 504 h
[24] = system: Mus musculus; assay: Anti-hepatosteatosis activity in C57BL/6 mouse model of streptozotocin-induced nonalcoholic steatohepatitis assessed as reduction in liver triglyceride level at 10 mg/kg/day, po administered for 21 days formulated into HFD measured post-last dose by triglyceride E test based assay; assay type: functional, organism-based
[25] = Toxicity in C57BL/6 mouse model of streptozotocin-induced nonalcoholic steatohepatitis assessed as increase in plasma cholesterol level at 25 mg/kg/day, po formulated into HFD administered for 21 days measured post last dose by […] reagent based colorimetric method; assay type: organism-based; conditions: in vivo, 504 h; summary of the method: as §3
[26] = Toxicity in C57BL/6 mouse model of streptozotocin-induced nonalcoholic steatohepatitis assessed as effect on body weight at 10 mg/kg/day, po formulated into HFD administered for 21 days measured during compound dosing; assay type: organism-based; conditions: in vivo, 504 h
[27] = system: Mus musculus; assay: Anti-hepatosteatosis activity in C57BL/6 mouse model of streptozotocin-induced nonalcoholic steatohepatitis assessed as reduction in ALT level at 10 mg/kg/day, po administered for 21 days formulated into HFD measured post-last dose; assay type: functional, organism-based
[28] = Toxicity in C57BL/6 mouse model of streptozotocin-induced nonalcoholic steatohepatitis assessed as change in plasma AST level at 10 mg/kg/day, po formulated into HFD administered for 21 days measured post last dose; assay type: organism-based; conditions: in vivo, 504 h
[29] = system: Mus musculus; assay: as §6, with “10” for “25”; assay type: functional

Structure (SMILES): Oc1nc2nonc2nc1Nc1ccc(OC(F)(F)F)cc1
- Activity [1]: Active
- Activity [2]: Active
- concentration at 1 h [3]: 15800 ng/g
- Activity [4]: 331 g
- Activity [5]: Non-Toxic
- inhibition (INH) [6]: Not Active
- Activity [7]: Non-Toxic
- Activity [8]: Non-Toxic
- half-life [9]: 342 min
- Activity [10]: Non-Toxic
- Activity [11]: Non-Toxic
- Activity [12]: Active
- Activity [13]: Active
- Cmax [14]: 80.9 µM
- concentration at 1 h [15]: 9200 ng/g
- Activity [16]: Active
- EC50 [17]: 4.3 µM
- solubility [18]: > 500 µM
- Activity [19]: Non-Toxic
- Activity [20]: 0.62%
- Activity [21]: Non-Toxic

Structure (SMILES): CCCc1nc2c(C)cc(-c3nc4ccccc4n3C)cc2n1Cc1ccc(-c2ccccc2C(=O)O)cc1
- Activity [22]: 9%
- Activity [23]: Toxic
- Activity [24]: Active
- Activity [25]: Toxic
- Activity [26]: Toxic
- Activity [27]: Active
- Activity [28]: Non-Toxic
- Activity [29]: 0.6%
